We go through 22 compounds from ChEMBL document CHEMBL2157934, “Pyrrolidinyl phenylurea derivatives as novel CCR3 antagonists” (Bioorg Med Chem Lett, 2012).

Series [1] concerns the target T1, C-C chemokine receptor type 3 (Homo sapiens, UniProt P51677).
T1 sequence (P51677 whole entry): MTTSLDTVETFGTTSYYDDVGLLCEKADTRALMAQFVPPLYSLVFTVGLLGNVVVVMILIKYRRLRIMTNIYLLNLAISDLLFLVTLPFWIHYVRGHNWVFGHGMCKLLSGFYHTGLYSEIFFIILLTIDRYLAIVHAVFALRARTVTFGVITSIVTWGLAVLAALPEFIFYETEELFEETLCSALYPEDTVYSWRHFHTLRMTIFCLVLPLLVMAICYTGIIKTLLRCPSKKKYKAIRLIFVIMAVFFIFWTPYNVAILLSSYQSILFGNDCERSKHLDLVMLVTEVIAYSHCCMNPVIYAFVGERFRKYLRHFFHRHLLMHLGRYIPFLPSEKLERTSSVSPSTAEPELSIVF
The series can be described thus: Antagonist activity at CCR3 receptor. The class given is functional.

The target in series [2] is C-C chemokine receptor type 2 (Homo sapiens) (UniProt P41597). The series can be described thus: Inhibition of CCR2 receptor at 10 uM.
Series [3] can be described thus: Oral bioavailability in cynomolgus monkey. Format: ADME, organism-based, Macaca fascicularis. As to conditions: in vivo.
The target in series [4] is T2, C-C chemokine receptor type 1 (Homo sapiens) (UniProt P32246).
T2 sequence (whole entry): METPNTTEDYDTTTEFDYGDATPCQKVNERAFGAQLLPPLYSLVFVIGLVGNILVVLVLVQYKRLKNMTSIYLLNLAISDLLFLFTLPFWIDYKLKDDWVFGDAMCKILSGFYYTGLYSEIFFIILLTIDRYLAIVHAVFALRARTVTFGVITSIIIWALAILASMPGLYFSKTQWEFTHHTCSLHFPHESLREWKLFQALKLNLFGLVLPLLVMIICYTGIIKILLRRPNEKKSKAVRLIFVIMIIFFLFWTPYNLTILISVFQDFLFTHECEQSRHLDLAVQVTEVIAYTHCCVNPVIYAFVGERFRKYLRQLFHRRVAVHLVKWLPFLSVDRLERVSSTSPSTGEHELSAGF
Kind of series: Inhibition of CCR1 receptor at 10 uM.

Series [5] deals with T3, C-C chemokine receptor type 3 (Homo sapiens) (UniProt P51677).
T3 sequence (whole entry): T1 sequence (P51677 whole entry)
The series can be described thus: (§1) Antagonist activity at CCR3 receptor in human eosinophils assessed as inhibition of CCL11-induced degranulation after 4 hrs by ELISA. The class given is functional. A digest of the protocol: (§2)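 Eosinophils isolated from peripheral blood of normal human volunteers; wells pre-blocked with 2.5% BSA in PBS, 2 h, 37 °C. 5 × 10^5 cells in RPMI 1640 with 0.5% BSA, with or without 0.6 nM human CCL11 and varying antagonist concentrations, incubated 4 h at 37 °C, 5% CO2. Supernatant EDN quantified by ELISA; IC50 from dose-response.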

In series [6] the target is T1, C-C chemokine receptor type 3. The description is as §1. The class given is functional. A digest of the protocol: as §2
The target in series [7] is C-C chemokine receptor type 5 (Homo sapiens) (UniProt P51681). The series can be described thus: Inhibition of CCR5 receptor at 10 uM.

Activity calls are given as the source filed them. No cut-off for these calls is given here.

C-C chemokine receptor type 5 (Homo sapiens), sequence (P51681 whole entry, looked up): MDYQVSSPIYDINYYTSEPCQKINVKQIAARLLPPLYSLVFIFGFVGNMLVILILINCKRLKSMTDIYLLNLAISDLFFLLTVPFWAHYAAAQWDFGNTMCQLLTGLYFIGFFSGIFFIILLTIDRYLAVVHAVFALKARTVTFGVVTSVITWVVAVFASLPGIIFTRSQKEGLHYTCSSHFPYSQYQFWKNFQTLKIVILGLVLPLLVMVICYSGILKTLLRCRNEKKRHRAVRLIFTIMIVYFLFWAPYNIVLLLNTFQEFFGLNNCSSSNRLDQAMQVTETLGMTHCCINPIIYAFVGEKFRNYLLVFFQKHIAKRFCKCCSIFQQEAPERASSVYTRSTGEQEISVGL
C-C chemokine receptor type 2 (Homo sapiens), sequence (P41597 whole entry, looked up): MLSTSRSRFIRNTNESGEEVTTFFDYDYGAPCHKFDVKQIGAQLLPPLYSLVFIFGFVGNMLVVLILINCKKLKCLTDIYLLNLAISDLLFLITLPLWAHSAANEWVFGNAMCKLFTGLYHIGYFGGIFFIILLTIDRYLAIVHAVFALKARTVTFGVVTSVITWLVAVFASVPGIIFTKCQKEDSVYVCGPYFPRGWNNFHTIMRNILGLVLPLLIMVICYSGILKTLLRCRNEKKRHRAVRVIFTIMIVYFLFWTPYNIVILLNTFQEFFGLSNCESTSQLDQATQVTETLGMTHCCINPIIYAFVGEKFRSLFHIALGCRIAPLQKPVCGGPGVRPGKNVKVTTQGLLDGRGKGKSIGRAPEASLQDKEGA

Consider `NC(=O)COc1ccccc1NC(=O)N[C@@H]1CCN(Cc2ccc3cc(F)ccc3c2)C1`, for which, in series [1], the IC50 (as a rule, the concentration that gives 50% inhibition) is 110 nM.
Same read-out and setting: under `O=C(NC1CCCCC1)N[C@@H]1CCN(Cc2ccc3cc(F)ccc3c2)C1` stands 41 nM.
In series [1], `O=C(Nc1ccccc1)N[C@@H]1CCN(Cc2ccc3cc(F)ccc3c2)C1` registered an IC50 of 50 nM.
Still for that read-out and setting: to `O=C(Nc1ccc(OCCO)cc1)N[C@@H]1CCN(Cc2ccc3cc(F)ccc3c2)C1` belongs 71 nM.
As to `COCCOc1ccccc1NC(=O)N[C@@H]1CCN(Cc2ccc3cc(F)ccc3c2)C1`, in series [1], the IC50 was determined as 71 nM.
On the same count and under the same terms, under `CS(=O)(=O)N1CCC(NC(=O)N[C@@H]2CCN(Cc3ccc4cc(F)ccc4c3)C2)CC1` stands 14 nM; under `O=C(Nc1ccccc1CCO)N[C@@H]1CCN(Cc2ccc3cc(F)ccc3c2)C1`, 12 nM.
Same read-out and setting: under `O=C(Nc1ccccc1OCCCCO)N[C@@H]1CCN(Cc2ccc3cc(F)ccc3c2)C1` stands 51 nM; under `O=C(Nc1ccccc1OCCCO)N[C@@H]1CCN(Cc2ccc3cc(F)ccc3c2)C1`, 50 nM.
`O=C(NC1CCN(S(=O)(=O)c2ccccc2O)CC1)N1CCCN(Cc2ccc3cc(F)ccc3c2)CC1` showed an IC50 in series [1] of 25 nM.
`O=C(Nc1ccccc1OCCO)N[C@@H]1CCN(Cc2ccc3cc(F)ccc3c2)C1`: the inhibition entry in series [2], in series [4] and in series [7] was “inactive” throughout. Besides, in series [3], the bioavailability (as a rule, dose-corrected exposure relative to a reference, in per cent) was found to be 22%. Besides, the inhibition entry in series [5] is “Dose-dependent effect”. For the same compound, the figures for the IC50 in series [6] and in series [1] were 0.87 nM and 1.7 nM, respectively.
For `O=C1N(CCc2ccccc2)CCC12CCN(Cc1ccc3cc(F)ccc3c1)CC2`, the IC50 in series [1] was 600 nM.
In series [1], `O=C(Nc1cccc(OCCO)c1)N[C@@H]1CCN(Cc2ccc3cc(F)ccc3c2)C1` came in with an IC50 of 28 nM.
With `O=C(NC1CCN(Cc2ccccc2)CC1)N1CCCN(Cc2ccc3cc(F)ccc3c2)CC1`, the IC50 in series [1] is 380 nM.
Same read-out and setting: to `O=C1OC2(CCN(Cc3ccc4cc(F)ccc4c3)CC2)c2ccccc2N1Cc1ccccc1` belongs 2000 nM.
`O=C(Nc1ccccc1OCCOCCO)N[C@@H]1CCN(Cc2ccc3cc(F)ccc3c2)C1` displayed an IC50 in series [1] of 110 nM.
Compound `O=C(Nc1ccccc1CCCO)N[C@@H]1CCN(Cc2ccc3cc(F)ccc3c2)C1` came in with an IC50 in series [1] of 24 nM.
The same measure, in the same setting: under `O=C(NC1CCN(S(=O)(=O)c2ccccc2O)CC1)N[C@@H]1CCN(Cc2ccc3cc(F)ccc3c2)C1` stands 2.4 nM.
On the same count and under the same terms, to `CN(C)C(=O)COc1ccccc1NC(=O)N[C@@H]1CCN(Cc2ccc3cc(F)ccc3c2)C1` belongs 190 nM; to `COCc1ccccc1NC(=O)N[C@@H]1CCN(Cc2ccc3cc(F)ccc3c2)C1`, 44 nM; to `CN(C)CCOc1ccccc1NC(=O)N[C@@H]1CCN(Cc2ccc3cc(F)ccc3c2)C1`, 50 nM.
The same measure, in the same setting: under `O=C(Nc1ccccc1COCCO)N[C@@H]1CCN(Cc2ccc3cc(F)ccc3c2)C1` stands 9.9 nM.
